Results as given in ChEMBL document CHEMBL4346663, “N-Cinnamoylanthranilates as human TRPA1 modulators: Structure-activity relationships and channel binding sites” (Eur J Med Chem, 2019).
Activity calls are given as the source filed them. No cut-off for these calls is given here.

Experiments:
[1] = test system: Transient receptor potential cation channel subfamily A member 1 (Homo sapiens), O75762 [F944A]; test: Agonist activity at human TRPA1 Phe944Ala mutant expressed in HEK293 cells assessed as Ca2+ influx at 10 uM by fluorescence assay; type: cell-based
Sequence of Transient receptor potential cation channel subfamily A member 1 (Homo sapiens), O75762 [F944A] (O75762 whole entry F944A): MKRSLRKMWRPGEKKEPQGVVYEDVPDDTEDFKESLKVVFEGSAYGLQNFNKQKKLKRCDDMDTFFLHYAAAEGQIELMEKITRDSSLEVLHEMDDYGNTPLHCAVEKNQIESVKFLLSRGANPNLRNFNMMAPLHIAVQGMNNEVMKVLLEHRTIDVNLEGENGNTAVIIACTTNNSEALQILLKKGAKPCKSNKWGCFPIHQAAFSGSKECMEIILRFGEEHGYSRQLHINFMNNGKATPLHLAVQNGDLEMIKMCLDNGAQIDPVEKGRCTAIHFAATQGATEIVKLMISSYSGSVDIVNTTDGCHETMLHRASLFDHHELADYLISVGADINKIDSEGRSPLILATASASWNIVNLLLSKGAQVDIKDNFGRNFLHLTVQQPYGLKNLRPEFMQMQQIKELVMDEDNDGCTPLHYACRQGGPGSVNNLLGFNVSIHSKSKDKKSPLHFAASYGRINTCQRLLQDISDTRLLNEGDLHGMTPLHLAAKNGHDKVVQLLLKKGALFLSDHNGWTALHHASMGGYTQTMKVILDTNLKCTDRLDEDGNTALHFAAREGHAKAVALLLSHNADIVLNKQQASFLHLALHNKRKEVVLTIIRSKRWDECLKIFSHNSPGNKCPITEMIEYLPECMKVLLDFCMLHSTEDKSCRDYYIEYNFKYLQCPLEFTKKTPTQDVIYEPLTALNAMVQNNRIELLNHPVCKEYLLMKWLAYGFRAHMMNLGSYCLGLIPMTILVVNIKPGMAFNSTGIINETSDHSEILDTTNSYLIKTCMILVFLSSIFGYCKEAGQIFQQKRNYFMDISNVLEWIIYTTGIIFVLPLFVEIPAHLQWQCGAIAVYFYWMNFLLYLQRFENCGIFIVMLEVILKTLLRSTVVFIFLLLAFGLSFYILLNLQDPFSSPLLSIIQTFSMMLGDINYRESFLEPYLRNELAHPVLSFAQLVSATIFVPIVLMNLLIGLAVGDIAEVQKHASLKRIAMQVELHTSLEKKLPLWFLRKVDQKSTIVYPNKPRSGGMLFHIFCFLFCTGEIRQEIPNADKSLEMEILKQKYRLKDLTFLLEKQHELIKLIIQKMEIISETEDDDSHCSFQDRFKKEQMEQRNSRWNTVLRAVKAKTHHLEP
In short: (§1)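 HEK293 cells stably expressing hTRPA1 point mutants (C621A, F909A or F944A), single-cell cloned under G418 selection. Cells plated on poly-D-lysine for 48 h, loaded with Fluo-4AM 2 µM for 45 min at room temperature. FlexStation read (ex 485/em 538 nm): 20 s baseline, compound added, calcimycin added at 180 s. Response expressed as % calcimycin from ΔRFU, vehicle-subtracted, and compared with wild-type hTRPA1 cells.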

[2] = molecular target: T1, Transient receptor potential cation channel subfamily A member 1 (Homo sapiens, UniProt O75762); test: Agonist activity at human TRPA1 expressed in HEK293 cells assessed as increase in calcium influx by Fluo-4-AM dye based fluorescence assay; type: cell-based
T1 sequence (O75762 whole entry): as the sequence (O75762 whole entry F944A) above, with A944F counted along it
In short: (§2)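 Stably transfected hTRPA1- or hTRPM8-HEK293 cells on poly-D-lysine plates for 48 h, loaded with Fluo-4AM (2 µM, 45 min, dark, room temperature), in isotonic HEPES buffer pH 7.4. FlexStation 240 s run: 20 s baseline, compound added, calcimycin added at 180 s. ΔRFU expressed as % calcimycin, DMSO-subtracted. Screening N = 3. Dose-response curves fitted for logEC50 (N = 3 in duplicate or triplicate).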

[3] = test system: Transient receptor potential cation channel subfamily A member 1 (Homo sapiens), O75762 [F909A]; test: Agonist activity at human TRPA1 Phe909Ala mutant expressed in HEK293 cells assessed as Ca2+ influx at 10 uM by fluorescence assay; type: cell-based; in short: as §1
Sequence of Transient receptor potential cation channel subfamily A member 1 (Homo sapiens), O75762 [F909A] (O75762 whole entry F909A): as the sequence (O75762 whole entry F944A) above, with F909A, A944F counted along it

[4] = molecular target: T1, Transient receptor potential cation channel subfamily A member 1; test: Agonist activity at human TRPA1 in WI38 cells assessed as increase in calcium influx by Fluo-4-AM dye based fluorescence assay; type: cell-based
[5] = Dissociation constant, pKa of the compound at pH 7.4; type: physicochemical
[6] = molecular target: T2, Transient receptor potential cation channel subfamily M member 8 (Homo sapiens, UniProt Q7Z2W7); test: Antagonist activity at human TRPM8 expressed in HEK293 cells assessed as inhibition in WS5-induced increase in calcium influx incubated for 10 mins prior to WS5 challenge by Fluo-4-AM dye based fluorescence assay; type: cell-based
In short: (§3)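 hTRPM8-HEK293 cells loaded with Fluo-4AM (2 µM, 45 min). Test compound pre-incubated 10 min before WS5 standard agonist. FlexStation fluorescence at 485/538 nm. ΔRFU given as % of WS5 response after DMSO vehicle subtraction. N = 3. IC50 from dose-response curves.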
Target sequence in this assay (Q7Z2W7 whole entry): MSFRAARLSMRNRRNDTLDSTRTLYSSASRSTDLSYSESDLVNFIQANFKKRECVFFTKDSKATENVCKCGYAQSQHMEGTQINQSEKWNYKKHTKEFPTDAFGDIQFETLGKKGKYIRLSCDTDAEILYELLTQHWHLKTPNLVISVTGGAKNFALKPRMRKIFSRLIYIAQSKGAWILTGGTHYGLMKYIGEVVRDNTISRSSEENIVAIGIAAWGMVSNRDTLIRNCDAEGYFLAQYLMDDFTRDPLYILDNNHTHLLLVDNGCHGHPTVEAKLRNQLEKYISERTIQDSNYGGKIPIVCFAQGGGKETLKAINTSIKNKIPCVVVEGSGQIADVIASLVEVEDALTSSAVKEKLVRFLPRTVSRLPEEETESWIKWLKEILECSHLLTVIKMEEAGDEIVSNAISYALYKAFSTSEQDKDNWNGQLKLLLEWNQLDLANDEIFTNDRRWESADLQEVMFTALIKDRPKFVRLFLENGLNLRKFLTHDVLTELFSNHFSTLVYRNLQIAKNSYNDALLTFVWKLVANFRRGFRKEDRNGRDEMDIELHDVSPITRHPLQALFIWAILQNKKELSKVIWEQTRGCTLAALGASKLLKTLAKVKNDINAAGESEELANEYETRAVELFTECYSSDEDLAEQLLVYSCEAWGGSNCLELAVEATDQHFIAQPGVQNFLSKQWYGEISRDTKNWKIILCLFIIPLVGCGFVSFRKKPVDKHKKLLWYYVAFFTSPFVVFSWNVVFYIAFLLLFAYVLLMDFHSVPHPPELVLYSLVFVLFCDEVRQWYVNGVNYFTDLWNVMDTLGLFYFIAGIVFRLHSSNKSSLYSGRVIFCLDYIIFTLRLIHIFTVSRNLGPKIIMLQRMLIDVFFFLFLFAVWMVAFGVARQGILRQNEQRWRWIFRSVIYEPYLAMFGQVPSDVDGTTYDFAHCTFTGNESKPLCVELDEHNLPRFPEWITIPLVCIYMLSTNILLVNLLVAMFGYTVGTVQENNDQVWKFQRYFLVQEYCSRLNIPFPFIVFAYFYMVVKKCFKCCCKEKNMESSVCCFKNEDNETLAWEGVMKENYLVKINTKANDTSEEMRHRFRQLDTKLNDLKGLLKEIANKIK

Cavia porcellus [7] = organism: Cavia porcellus; test: Agonist activity at TRPA1 in Dunkin-Hartley guinea pig vagus nerve assessed as activation of vagus nerve by measuring depolarization at 100 uM […]
In short: (§4)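 Isolated vagus nerves from male Dunkin-Hartley guinea pigs (300-400 g, eight animals). Compound DMSO stocks diluted 1000× in Krebs-Henseleit buffer. Viability checked with capsaicin (1 µM) at the start and acrolein (300 µM) at the end. Single non-cumulative concentrations applied for 2 min each, with KH wash to baseline between them. DMSO vehicle run alike. Depolarization recorded in mV.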

Cavia porcellus [8] = organism: Cavia porcellus; test: Antagonist activity at TRPA1 in Dunkin-Hartley guinea pig vagus nerve assessed as inhibition of ACR-stimulated vagus nerve by measuring depolarization at 100 uM incubated for 10 mins followed by ACR stimulation for 140 secs […]
In short: (§5)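 Guinea pig vagus nerve (male Dunkin-Hartley) in Krebs-Henseleit buffer; compound from DMSO stock diluted 1000×. Two control acrolein (300 µM, 2 min) responses, each washed to baseline. Then 10 min compound pretreatment and re-stimulation with acrolein 300 µM for 2 min 20 s. After washout, a recovery acrolein response was taken. Depolarization recorded in mV.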

[9] = test system: Transient receptor potential cation channel subfamily A member 1 (Homo sapiens), O75762 [F944A]; test: Agonist activity at human TRPA1 Phe944Ala mutant expressed in HEK293 cells assessed as Ca2+ influx at 30 uM by fluorescence assay; type: cell-based; in short: as §1
[10] = test system: Transient receptor potential cation channel subfamily A member 1 (Homo sapiens), O75762 [F909A]; test: Agonist activity at human TRPA1 Phe909Ala mutant expressed in HEK293 cells assessed as Ca2+ influx at 30 uM by fluorescence assay; type: cell-based; in short: as §1
[11] = molecular target: T1, Transient receptor potential cation channel subfamily A member 1; test: Agonist activity at human TRPA1 expressed in HEK293 cells assessed as increase in calcium influx at 30 uM by Fluo-4-AM dye based fluorescence assay relative to calcimycin; type: cell-based; in short: as §2
[12] = molecular target: T2, Transient receptor potential cation channel subfamily M member 8; test: Antagonist activity at human TRPM8 expressed in HEK293 cells assessed as increase in calcium influx at 100 uM incubated for 10 mins prior to WS5 challenge by Fluo-4-AM dye based fluorescence assay relative to WS5; type: cell-based; design: scale not given: the % may be the effect or the level left; in short: as §3
Target sequence in this assay (Q7Z2W7 whole entry, looked up): as the sequence (Q7Z2W7 whole entry) above

[13] = molecular target: T2, Transient receptor potential cation channel subfamily M member 8; test: Agonist activity at human TRPM8 expressed in HEK293 cells assessed as increase in calcium influx at 100 uM by Fluo-4-AM dye based fluorescence assay relative to calcimycin; type: cell-based; in short: as §2
Target sequence in this assay (Q7Z2W7 whole entry, looked up): as the sequence (Q7Z2W7 whole entry) above

[14] = molecular target: T2, Transient receptor potential cation channel subfamily M member 8; test: Agonist activity at human TRPM8 expressed in HEK293 cells assessed as increase in calcium influx at 30 uM by Fluo-4-AM dye based fluorescence assay relative to calcimycin; type: cell-based; in short: as §2
Target sequence in this assay (Q7Z2W7 whole entry, looked up): as the sequence (Q7Z2W7 whole entry) above

[15] = molecular target: T1, Transient receptor potential cation channel subfamily A member 1; test: Antagonist activity at human TRPA1 expressed in HEK293 cells assessed as increase in calcium influx at 100 uM incubated for 10 mins prior to CA addition by Fluo-4-AM dye based fluorescence assay relative to CA; type: cell-based; design: scale not given: the % may be the effect or the level left
In short: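 hTRPA1-HEK293 cells loaded with Fluo-4AM (2 µM). Compound pre-incubated 10 min, then cinnamaldehyde standard agonist added. FlexStation read, ex 485/em 538 nm. ΔRFU normalized to the CA response set at 100 % after DMSO vehicle subtraction. N = 3. logIC50 taken from dose-response fits.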

[16] = molecular target: T1, Transient receptor potential cation channel subfamily A member 1; test: Antagonist activity at human TRPA1 expressed in HEK293 cells assessed as increase in calcium influx at 3 uM incubated for 10 mins prior to CA challenge by Fluo-4-AM dye based fluorescence assay […]; type: cell-based
[17] = molecular target: T2, Transient receptor potential cation channel subfamily M member 8; test: Antagonist activity at human TRPM8 expressed in HEK293 cells assessed as increase in calcium influx at 30 uM incubated for 10 mins prior to WS5 challenge by Fluo-4-AM dye based fluorescence assay relative to WS5; type: cell-based; design: scale not given: the % may be the effect or the level left; in short: as §3
Target sequence in this assay (Q7Z2W7 whole entry, looked up): as the sequence (Q7Z2W7 whole entry) above

[18] = molecular target: T2, Transient receptor potential cation channel subfamily M member 8; test: Agonist activity at human TRPM8 expressed in HEK293 cells assessed as increase in calcium influx at 3 uM by Fluo-4-AM dye based fluorescence assay relative to calcimycin; type: cell-based; in short: as §2
Target sequence in this assay (Q7Z2W7 whole entry, looked up): as the sequence (Q7Z2W7 whole entry) above

[19] = molecular target: T1, Transient receptor potential cation channel subfamily A member 1; test: Modulating activity at human TRPA1 expressed in HEK293 cells assessed as desensitization of CA-induced increase in Ca2+ influx at 10 uM measured within 10 mins by Fluo-4-AM dye based fluorescence assay; type: cell-based
In short: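 hTRPA1-HEK293 cells with Fluo-4AM. Real-time fluorescence recorded for 10 min after compound addition (10 µM), followed by challenge with cinnamaldehyde (30 µM) to assess desensitization of the agonist response.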

[20] = molecular target: T1, Transient receptor potential cation channel subfamily A member 1; test: Irreversible desensitizing activity at human TRPA1 expressed in HEK293 cells assessed as CA-induced increase in Ca2+ influx at >30 uM pretreated with compound followed by drug wash-out and CA challenge by Fluo-4-AM dye based fluorescence assay; type: cell-based
In short: (§6)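 hTRPA1-HEK293 cells loaded with Fluo-4AM were pre-incubated with compound, then washed and resuspended in fresh assay buffer. The response to cinnamaldehyde (30 µM) was then measured by FlexStation calcium fluorescence.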

[21] = molecular target: T1, Transient receptor potential cation channel subfamily A member 1; test: Reversible desensitizing activity at human TRPA1 expressed in HEK293 cells assessed as CA-induced increase in Ca2+ influx upto 10 uM pretreated with compound followed by drug wash-out and CA challenge by Fluo-4-AM dye based fluorescence assay; type: cell-based; in short: as §6
[22] = molecular target: T1, Transient receptor potential cation channel subfamily A member 1; test: Antagonist activity at human TRPA1 expressed in HEK293 cells assessed as inhibition of CA-induced increase in calcium influx incubated for 10 mins prior to CA addition by Fluo-4-AM dye based fluorescence assayy; type: cell-based
Cavia porcellus [23] = organism: Cavia porcellus; test: Antagonist activity at TRPA1 in Dunkin-Hartley guinea pig vagus nerve assessed as inhibition of ACR-stimulated vagus nerve by measuring depolarization at 300 uM incubated for 10 mins followed by ACR stimulation for 140 secs […]; in short: as §5
Cavia porcellus [24] = organism: Cavia porcellus; test: Agonist activity at TRPA1 in Dunkin-Hartley guinea pig vagus nerve assessed as activation of vagus nerve by measuring depolarization at 300 uM […]; in short: as §4
[25] = test system: Transient receptor potential cation channel subfamily A member 1 (Homo sapiens), O75762 [F909A]; test: Antagonist activity at human TRPA1 Phe909Ala mutant expressed in HEK293 cells assessed as Ca2+ influx at 100 uM by fluorescence assay; type: cell-based
In short: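 hTRPA1 F909A or F944A mutant HEK293 stable clones, loaded with Fluo-4AM (2 µM, 45 min, room temperature). Compound pre-incubated 10 min before the standard agonist was added. FlexStation fluorescence (485/538 nm). ΔRFU normalized to the standard agonist response set at 100 %, after DMSO vehicle subtraction.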

Structure (SMILES) | EC50 ([2]; read-out: EC50) | EC50 [4] | pKa [5] | Activity [10] | Activity [11] | Activity [12] | Activity [13] | Activity [14] | Activity [15] | further results
O=C(O)c1ccccc1Nc1cccc(C(F)(F)F)c1 [FLUFENAMIC ACID] | 7 to 57 µM | 24 µM |  |  |  |  |  |  |  | Activity [1]: inactive; EC50 ([2]; read-out: pEC50 (converted)): 6.92 µM; Activity [3]: Active
O=C(/C=C/c1ccc(C(F)(F)F)cc1)Nc1ccccc1C(=O)O | 27 µM |  | 3.4 | Active | 51% | 17% | inactive | inactive | 28% | Activity [1]: inactive; Activity [3]: Active; IC50 [6]: 34 µM; Activity (Cavia porcellus [7]): Active; inhibition (Cavia porcellus [8]): inactive; Activity [9]: Active
O=C(O)Cc1ccccc1Nc1c(Cl)cccc1Cl [DICLOFENAC] | 56 µM | 210 µM |  | Active |  |  |  |  |  | EC50 ([2]; read-out: pEC50 (converted)): 63.1 µM
Cc1cccc(Nc2ccccc2C(=O)O)c1C [MEFENAMIC ACID] | 16 µM | 61 µM |  | Active |  |  |  |  |  | 
COC(=O)c1ccccc1NC(=O)CCOc1ccccc1 |  |  | 11.9 | Active | 45% |  |  |  |  | Activity [16]: inactive; Activity [17]: 12%; Activity [9]: inactive; Activity [18]: inactive
O=C(/C=C/c1ccc(Br)cc1)Nc1ccccc1C(=O)O | 12 µM |  | 3.4 |  | 60% | 35% | inactive | inactive | 6% | Activity [19]: Active; Activity [20]: Active; IC50 [6]: 59 µM; Activity [21]: Active; IC50 [22]: 9 µM
O=C(/C=C/c1ccc(O)cc1)Nc1ccccc1C(=O)O |  |  | 3.5 |  | 1% | 70% | inactive | inactive | 35% | inhibition (Cavia porcellus [23]): inactive; Activity (Cavia porcellus [24]): Active; Activity [25]: inactive; IC50 [22]: 43 µM
